{"source": "ChEMBL document CHEMBL1126768", "about": "“A mechanism-based inactivation study of neutral endopeptidase 24.11” (J Med Chem, 1993)", "key": {"[1]": {"target": "T1, Angiotensin-converting enzyme (Rattus norvegicus, UniProt P47820)", "T1 sequence (P47820 whole entry)": "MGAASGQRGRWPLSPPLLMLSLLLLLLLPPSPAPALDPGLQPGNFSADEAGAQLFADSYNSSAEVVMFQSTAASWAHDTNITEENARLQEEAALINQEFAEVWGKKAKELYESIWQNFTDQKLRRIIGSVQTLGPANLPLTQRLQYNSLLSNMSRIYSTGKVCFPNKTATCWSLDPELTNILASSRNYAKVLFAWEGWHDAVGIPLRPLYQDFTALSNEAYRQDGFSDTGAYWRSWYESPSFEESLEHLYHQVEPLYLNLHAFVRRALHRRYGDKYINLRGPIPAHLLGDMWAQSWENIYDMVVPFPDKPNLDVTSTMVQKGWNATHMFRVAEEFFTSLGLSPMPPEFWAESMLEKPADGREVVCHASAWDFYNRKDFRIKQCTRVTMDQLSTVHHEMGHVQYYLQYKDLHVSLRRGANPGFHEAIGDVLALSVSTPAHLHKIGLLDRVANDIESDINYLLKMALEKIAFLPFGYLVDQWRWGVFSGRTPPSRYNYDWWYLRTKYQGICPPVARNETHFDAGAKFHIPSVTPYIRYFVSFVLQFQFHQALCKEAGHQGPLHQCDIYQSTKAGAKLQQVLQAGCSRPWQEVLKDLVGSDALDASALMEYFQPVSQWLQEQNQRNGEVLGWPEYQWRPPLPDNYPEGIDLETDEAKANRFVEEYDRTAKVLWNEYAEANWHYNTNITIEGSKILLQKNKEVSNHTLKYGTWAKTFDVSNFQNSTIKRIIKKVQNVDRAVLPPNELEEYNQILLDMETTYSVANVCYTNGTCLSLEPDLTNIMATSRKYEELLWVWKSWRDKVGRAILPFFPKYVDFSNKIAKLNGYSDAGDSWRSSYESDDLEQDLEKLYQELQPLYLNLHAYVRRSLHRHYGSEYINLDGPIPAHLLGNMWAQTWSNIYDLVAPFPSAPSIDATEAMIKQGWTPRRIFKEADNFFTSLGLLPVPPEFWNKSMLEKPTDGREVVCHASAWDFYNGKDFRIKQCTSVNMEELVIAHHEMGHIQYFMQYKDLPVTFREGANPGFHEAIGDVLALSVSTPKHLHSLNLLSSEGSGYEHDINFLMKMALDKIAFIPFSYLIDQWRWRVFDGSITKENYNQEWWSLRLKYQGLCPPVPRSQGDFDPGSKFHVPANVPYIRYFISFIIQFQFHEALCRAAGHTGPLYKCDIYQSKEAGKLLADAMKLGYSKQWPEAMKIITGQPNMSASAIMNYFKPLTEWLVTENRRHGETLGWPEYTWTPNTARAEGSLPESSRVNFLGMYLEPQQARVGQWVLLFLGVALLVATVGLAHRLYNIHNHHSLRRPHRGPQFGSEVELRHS", "experiment": "Inhibition constant determined for angiotensin converting enzyme (ACE)"}, "Neprilysin [2]": {"target": "T2, Neprilysin (Homo sapiens, UniProt P08473)", "T2 sequence (P08473 whole entry)": "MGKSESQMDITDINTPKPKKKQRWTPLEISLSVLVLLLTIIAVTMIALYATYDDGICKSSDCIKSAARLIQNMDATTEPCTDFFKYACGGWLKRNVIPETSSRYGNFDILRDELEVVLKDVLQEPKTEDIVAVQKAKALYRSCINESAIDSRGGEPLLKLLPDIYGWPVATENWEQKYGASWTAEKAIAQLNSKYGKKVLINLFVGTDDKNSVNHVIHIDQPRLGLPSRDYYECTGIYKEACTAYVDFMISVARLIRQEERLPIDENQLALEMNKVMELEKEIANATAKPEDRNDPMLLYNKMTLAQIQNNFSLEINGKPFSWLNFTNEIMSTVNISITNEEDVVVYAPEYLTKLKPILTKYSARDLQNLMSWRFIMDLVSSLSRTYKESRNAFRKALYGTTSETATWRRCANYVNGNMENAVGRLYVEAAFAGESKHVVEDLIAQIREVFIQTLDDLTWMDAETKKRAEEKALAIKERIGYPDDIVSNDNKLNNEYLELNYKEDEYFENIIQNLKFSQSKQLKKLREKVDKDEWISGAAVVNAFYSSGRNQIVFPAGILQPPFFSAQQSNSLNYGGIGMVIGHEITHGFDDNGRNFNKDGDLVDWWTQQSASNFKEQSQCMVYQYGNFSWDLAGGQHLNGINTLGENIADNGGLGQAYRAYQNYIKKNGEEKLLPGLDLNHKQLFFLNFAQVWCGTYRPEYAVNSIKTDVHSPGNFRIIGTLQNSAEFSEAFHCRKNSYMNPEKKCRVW", "experiment": "Inhibition constant determined for neutral endopeptidase (NEP)", "method_in_brief": "(§1)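 Reversible inhibition of recombinant human NEP (0.5 μM final), tested with inactivator at 1–50 μM in 50 mM HEPES pH 7.4 plus 5% p-dioxane. DAGNPG substrate was used at 100 and 500 μM. NEP was added last and activity was read immediately by continuous fluorescence (ex 342, em 562 nm).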"}, "[3]": {"target": "T1, Angiotensin-converting enzyme", "experiment": "Inhibition constant determined for Angiotensin I converting enzyme"}, "Neprilysin [4]": {"target": "T2, Neprilysin", "experiment": "Inhibition constant determined for Neutral endopeptidase (NEP)", "method_in_brief": "as §1"}}, "data": [{"smiles": "N#CCC(=O)CC(Cc1ccccc1)C(=O)NC(Cc1ccccc1)C(=O)O", "note": "(centres undefined)", "values": [{"measurement": "Ki", "setting": "[1]", "value": "> 10000", "unit": "µM"}, {"measurement": "Ki", "setting": "Neprilysin [2]", "value": 14, "unit": "µM"}]}, {"smiles": "N#CCC(=O)NC(Cc1ccccc1)C(=O)NC(Cc1ccccc1)C(=O)O", "note": "(centres undefined)", "values": [{"measurement": "Ki", "setting": "[3]", "value": 65, "unit": "µM"}, {"measurement": "Ki", "setting": "Neprilysin [4]", "value": 17, "unit": "µM"}]}]}
